Among the data in ChEMBL document CHEMBL3576840, “Helical Antimicrobial Sulfono-γ-AApeptides” (J Med Chem, 2015) are MIC and HC50 values, retold here.

Data set [1] has as its system Enterococcus faecalis. As to the kind of experiment: Antimicrobial activity against Enterococcus faecalis ATCC 700802 after 16 hrs. Type of data set: functional. The conditions noted are these: ATCC 700802, 16 h. The method, boiled down: (§1)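 Broth microdilution: overnight cultures were reinoculated at 1:100, grown to mid-log phase, and diluted to 1 × 10^6 CFU/mL. Cells were mixed 1:1 with serial dilutions […] and incubated 16 h at 37 °C, then read at 600 nm. MIC is the lowest concentration with no growth. Repeated multiple times, in duplicate.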

Data set [2] deals with Staphylococcus epidermidis. As to the kind of experiment: Antimicrobial activity against methicillin-resistant Staphylococcus epidermidis RP62A after 16 hrs. It is filed as functional.
The test system of data set [3] is Pseudomonas aeruginosa. As to the kind of experiment: Antimicrobial activity against Pseudomonas aeruginosa ATCC 27853 after 16 hrs. It is filed as functional. Conditions: ATCC 27853, 16 h. The method, boiled down: as §1
A short description of data set [4]: Induction of hemolysis in human RBCs incubated for 1 hr. Type of data set: cell-based, Erythrocyte. Conditions: red blood cells. The method, boiled down: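 Fresh K2EDTA human RBCs were washed in PBS until the supernatant was clear and diluted to a 5% v/v suspension. This was mixed with equal volumes of compound dilutions for 1 h at 37 °C, centrifuged, and supernatant absorbance read at 360 nm. Hemolysis was normalized between PBS (0%) and 2% Triton X-100 (100%) controls. At least three repeats, in duplicate.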

The test system of data set [5] is Escherichia. As to the kind of experiment: Antimicrobial activity against Escherichia ATCC 25922 after 16 hrs. Type of data set: functional. The conditions noted are these: ATCC 25922, 16 h. The essentials:
as §1

Data set [6] concerns Staphylococcus aureus. As to the kind of experiment: Antimicrobial activity against methicillin-resistant Staphylococcus aureus ATCC 33592 after 16 hrs. It is filed as functional. Conditions: ATCC 33592, 16 h.

Values after ≈ are worked out from the molar mass of the structure shown. Residues, ends and D or L forms follow the SMILES beside them.

`NCCCC[C@H](N)CN(CC(=O)N[C@@H](Cc1ccccc1)CN(CC(=O)N[C@@H](CCCCN)CN(CC(=O)N[C@@H](Cc1ccccc1)CN(CC(=O)N[C@@H](CCCCN)CN(CC(=O)N[C@@H](Cc1ccccc1)CN(CC(=O)N[C@@H](CCCCN)CN(CC(=O)N[C@@H](Cc1ccccc1)CN(CC(N)=O)S(=O)(=O)Cc1ccccc1)S(=O)(=O)CCN)S(=O)(=O)Cc1ccccc1)S(=O)(=O)Cc1ccccc1)S(=O)(=O)Cc1ccccc1)S(=O)(=O)CCN)S(=O)(=O)Cc1ccccc1)S(=O)(=O)Cc1ccccc1`: the MIC (as a rule, the smallest concentration in the dilution series that meets the test's criterion for growth inhibition) amounted to 10 mg/L (≈ 3.84 µM) in data set [1]; 2 mg/L (≈ 0.769 µM) in data set [2]; 15 mg/L (≈ 5.76 µM) in data set [3]; 3 mg/L (≈ 1.15 µM) in data set [5]; 3 mg/L (≈ 1.15 µM) in data set [6]. The HC50 (in general, the concentration giving 50% haemolysis) at 1 h in data set [4] is 120 µg/mL.
Take `CC(=O)N[C@@H](CCCCN)CN(CC(=O)N[C@@H](Cc1ccccc1)CN(CC(=O)N[C@@H](CCCCN)CN(CC(=O)N[C@@H](Cc1ccccc1)CN(CC(=O)N[C@@H](CCCCN)CN(CC(=O)N[C@@H](Cc1ccccc1)CN(CC(=O)N[C@@H](CCCCN)CN(CC(=O)N[C@@H](Cc1ccccc1)CN(CC(N)=O)S(=O)(=O)Cc1ccccc1)S(=O)(=O)CCN)S(=O)(=O)Cc1ccccc1)S(=O)(=O)CCN)S(=O)(=O)Cc1ccccc1)S(=O)(=O)CCN)S(=O)(=O)Cc1ccccc1)S(=O)(=O)CCN`: the MIC in data set [1] was 6 mg/L (≈ 2.35 µM); in data set [2], 4 mg/L (≈ 1.57 µM); in data set [3] it was > 50 mg/L; in data set [5], 6 mg/L (≈ 2.35 µM); in data set [6], 12 mg/L (≈ 4.71 µM). In data set [4], this compound registered an HC50 at 1 h of 150 µg/mL.
`CC(=O)N[C@@H](CCCCN)CN(CC(=O)N[C@@H](CCCCN)CN(CC(=O)N[C@@H](CCCCN)CN(CC(=O)N[C@@H](CCCCN)CN(CC(=O)N[C@@H](CCCCN)CN(CC(=O)N[C@@H](CCCCN)CN(CC(=O)N[C@@H](CCCCN)CN(CC(=O)N[C@@H](CCCCN)CN(CC(N)=O)S(=O)(=O)Cc1ccccc1)S(=O)(=O)Cc1ccccc1)S(=O)(=O)Cc1ccccc1)S(=O)(=O)Cc1ccccc1)S(=O)(=O)Cc1ccccc1)S(=O)(=O)Cc1ccccc1)S(=O)(=O)Cc1ccccc1)S(=O)(=O)Cc1ccccc1`: the MIC in data set [1], in data set [2], in data set [3], in data set [5] and in data set [6] was > 50 mg/L in each case.
With `NCCCC[C@@H](CN(CC(N)=O)S(=O)(=O)CCN)NC(=O)CN(C[C@H](Cc1ccccc1)NC(=O)CN(C[C@H](Cc1ccccc1)NC(=O)CN(C[C@H](Cc1ccccc1)NC(=O)CN(C[C@H](CCCCN)NC(=O)CN(C[C@@H](N)Cc1ccccc1)S(=O)(=O)Cc1ccccc1)S(=O)(=O)CCN)S(=O)(=O)Cc1ccccc1)S(=O)(=O)CCN)S(=O)(=O)Cc1ccccc1`, the minimal inhibitory concentration (MIC) in data set [1] was > 50 mg/L; in data set [2], 3 mg/L (≈ 1.58 µM); in data set [3], 25 mg/L (≈ 13.1 µM); in data set [5], 12 mg/L (≈ 6.3 µM); in data set [6] it was 6 mg/L (≈ 3.15 µM). The concentration for 50% haemolysis (HC50) at 1 h in data set [4] was > 250 µg/mL.
Take `CC(=O)N[C@@H](CCCCN)CN(CC(=O)N[C@@H](Cc1ccccc1)CN(CC(=O)N[C@@H](CCCCN)CN(CC(=O)N[C@@H](Cc1ccccc1)CN(CC(=O)N[C@@H](CCCCN)CN(CC(=O)N[C@@H](Cc1ccccc1)CN(CC(=O)N[C@@H](CCCCN)CN(CC(=O)N[C@@H](Cc1ccccc1)CN(CC(N)=O)S(=O)(=O)Cc1ccccc1)S(=O)(=O)CCN)S(=O)(=O)Cc1ccccc1)S(=O)(=O)Cc1ccccc1)S(=O)(=O)Cc1ccccc1)S(=O)(=O)CCN)S(=O)(=O)Cc1ccccc1)S(=O)(=O)Cc1ccccc1`: the MIC in data set [1] worked out at 10 mg/L (≈ 3.78 µM); in data set [2], 2 mg/L (≈ 0.756 µM); in data set [3], 20 mg/L (≈ 7.56 µM); in data set [5], 3 mg/L (≈ 1.13 µM); in data set [6] it was 5 mg/L (≈ 1.89 µM). Also, the HC50 at 1 h in data set [4] amounted to 80 µg/mL.
As for `CC[C@H](C)[C@H](NC(=O)CN)C(=O)NCC(=O)N[C@@H](CCCCN)C(=O)N[C@@H](Cc1ccccc1)C(=O)N[C@@H](CC(C)C)C(=O)N[C@@H](CCCCN)C(=O)N[C@@H](CCCCN)C(=O)N[C@@H](C)C(=O)N[C@@H](CCCCN)C(=O)N[C@@H](CCCCN)C(=O)N[C@@H](Cc1ccccc1)C(=O)NCC(=O)N[C@@H](CCCCN)C(=O)N[C@@H](C)C(=O)N[C@@H](Cc1ccccc1)C(=O)N[C@H](C(=O)N[C@@H](CCCCN)C(=O)N[C@H](C(=O)N[C@@H](CC(C)C)C(=O)N[C@@H](CCCCN)C(=O)N[C@@H](CCCCN)C(N)=O)[C@@H](C)CC)C(C)C` [PEXIGANAN] (H-GIGKFLKKAKKFGKAFVKILKK-NH2), the MIC in data set [1] is 32 mg/L (≈ 12.9 µM); in data set [2], 8 mg/L (≈ 3.23 µM); in data set [3], 16 mg/L (≈ 6.46 µM); in data set [5] it was 8 mg/L (≈ 3.23 µM); in data set [6] it was 16 mg/L (≈ 6.46 µM).
Take `CC(C)C[C@H](N)CN(CC(=O)N[C@@H](CC(C)C)CN(CC(=O)N[C@@H](CC(C)C)CN(CC(=O)N[C@@H](CCCCN)CN(CC(=O)N[C@@H](CC(C)C)CN(CC(=O)N[C@@H](CC(C)C)CN(CC(=O)N[C@@H](CC(C)C)CN(CC(=O)N[C@@H](CCCCN)CN(CC(N)=O)S(=O)(=O)CCN)S(=O)(=O)CC(C)C)S(=O)(=O)CCN)S(=O)(=O)CC(C)C)S(=O)(=O)CCN)S(=O)(=O)CC(C)C)S(=O)(=O)CCN)S(=O)(=O)CC(C)C`: the minimal inhibitory concentration (MIC) was > 50 mg/L in data set [1]; 12 mg/L (≈ 5.44 µM) in data set [2]; 50 mg/L (≈ 22.7 µM) in data set [3]; 12 mg/L (≈ 5.44 µM) in data set [5]; > 50 mg/L in data set [6]. Further, the HC50 at 1 h in data set [4] was > 250 µg/mL.
For `NCCCC[C@@H](CN(CC(N)=O)S(=O)(=O)CCN)NC(=O)CN(C[C@@H](N)Cc1ccccc1)S(=O)(=O)Cc1ccccc1`, the minimal inhibitory concentration (MIC) in data set [1], in data set [2], in data set [3], in data set [5] and in data set [6] was > 50 mg/L each time.
`CC(=O)N[C@@H](CC(C)C)CN(CC(=O)N[C@@H](CC(C)C)CN(CC(=O)N[C@@H](CC(C)C)CN(CC(=O)N[C@@H](CC(C)C)CN(CC(=O)N[C@@H](CC(C)C)CN(CC(=O)N[C@@H](CC(C)C)CN(CC(=O)N[C@@H](CC(C)C)CN(CC(=O)N[C@@H](CC(C)C)CN(CC(N)=O)S(=O)(=O)CCN)S(=O)(=O)CCN)S(=O)(=O)CCN)S(=O)(=O)CCN)S(=O)(=O)CCN)S(=O)(=O)CCN)S(=O)(=O)CCN)S(=O)(=O)CCN`: the minimum inhibitory concentration (MIC) in data set [1], in data set [2], in data set [3], in data set [5] and in data set [6] was > 50 mg/L each time.
`NCCCC[C@@H](CN(CC(N)=O)S(=O)(=O)CCN)NC(=O)CN(C[C@H](Cc1ccccc1)NC(=O)CN(C[C@H](Cc1ccccc1)NC(=O)CN(C[C@@H](N)Cc1ccccc1)S(=O)(=O)Cc1ccccc1)S(=O)(=O)CCN)S(=O)(=O)Cc1ccccc1`: the minimal inhibitory concentration (MIC) in data set [1] was > 50 mg/L; in data set [2], 20 mg/L (≈ 15.6 µM); in data set [3], > 50 mg/L; in data set [5], 25 mg/L (≈ 19.5 µM); in data set [6], > 50 mg/L. The 50% haemolytic concentration (HC50) at 1 h in data set [4] was > 250 µg/mL.
In the case of `NCCCC[C@H](N)CN(CC(=O)N[C@@H](Cc1ccccc1)CN(CC(=O)N[C@@H](Cc1ccccc1)CN(CC(=O)N[C@@H](Cc1ccccc1)CN(CC(=O)N[C@@H](CCCCN)CN(CC(N)=O)S(=O)(=O)CCN)S(=O)(=O)Cc1ccccc1)S(=O)(=O)CCN)S(=O)(=O)Cc1ccccc1)S(=O)(=O)CCN`, the minimum inhibitory concentration (MIC) in data set [1] was > 50 mg/L; in data set [2], 20 mg/L (≈ 12.8 µM); in data set [3] it was > 50 mg/L; in data set [5] it was 25 mg/L (≈ 16 µM); in data set [6] it was > 50 mg/L. The HC50 at 1 h in data set [4] was > 250 µg/mL.
